# Measurements taken from ChEMBL document CHEMBL4049422, “Discovery of Novel Indazole Derivatives as Orally Available β3-Adrenergic Receptor Agonists Lacking Off-Target-Based Cardiovascular Side Effects” (J Med Chem, 2017).
# Columns and labels:
# [1] = target: Beta-2 adrenergic receptor (Homo sapiens, UniProt P07550); test: Agonist activity at recombinant human beta2 adrenergic receptor expressed in CHO cells assessed as accumulation of cyclic AMP after 30 mins; type: cell-based
# [2] = target: Beta-1 adrenergic receptor (Homo sapiens, UniProt P08588); test: Agonist activity at recombinant human beta1 adrenergic receptor expressed in CHO cells assessed as accumulation of cyclic AMP after 30 mins; type: cell-based
# Sequence of Beta-1 adrenergic receptor (P08588 whole entry): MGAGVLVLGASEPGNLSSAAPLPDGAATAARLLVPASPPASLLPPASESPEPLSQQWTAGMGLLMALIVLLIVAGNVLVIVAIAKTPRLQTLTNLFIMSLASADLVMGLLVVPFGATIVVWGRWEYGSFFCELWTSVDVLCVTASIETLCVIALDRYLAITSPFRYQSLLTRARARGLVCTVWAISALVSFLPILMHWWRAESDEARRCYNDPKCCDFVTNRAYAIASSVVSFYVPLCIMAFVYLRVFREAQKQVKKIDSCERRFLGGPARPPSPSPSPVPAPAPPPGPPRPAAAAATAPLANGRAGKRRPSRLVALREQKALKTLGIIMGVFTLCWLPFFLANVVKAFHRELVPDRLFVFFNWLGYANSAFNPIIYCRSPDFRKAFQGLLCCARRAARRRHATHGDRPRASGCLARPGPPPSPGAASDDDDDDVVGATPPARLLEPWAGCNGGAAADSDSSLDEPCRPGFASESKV
# CYP3A4 = CYP3A4 (Homo sapiens, UniProt P08684); test: Inhibition of CYP3A4 (unknown origin) at 10 uM relative to control; type: ADME
# Sequence of CYP3A4 (P08684 whole entry): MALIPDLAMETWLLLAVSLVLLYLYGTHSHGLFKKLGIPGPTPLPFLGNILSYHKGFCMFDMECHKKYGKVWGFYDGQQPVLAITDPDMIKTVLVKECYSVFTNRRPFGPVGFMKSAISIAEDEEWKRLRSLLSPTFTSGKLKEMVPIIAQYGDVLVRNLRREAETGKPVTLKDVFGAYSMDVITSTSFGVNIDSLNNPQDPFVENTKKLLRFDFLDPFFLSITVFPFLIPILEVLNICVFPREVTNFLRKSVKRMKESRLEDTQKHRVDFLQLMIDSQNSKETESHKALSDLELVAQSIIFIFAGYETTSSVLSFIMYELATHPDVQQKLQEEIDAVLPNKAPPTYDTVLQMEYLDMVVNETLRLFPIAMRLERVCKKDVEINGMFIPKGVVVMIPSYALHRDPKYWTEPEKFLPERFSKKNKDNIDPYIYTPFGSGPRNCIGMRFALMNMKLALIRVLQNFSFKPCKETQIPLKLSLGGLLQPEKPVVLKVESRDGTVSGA
# Rattus norvegicus [3] = test: Cardiotoxicity in Sprague-Dawley rat assessed as decrease in mean blood pressure at 3 mg/kg, iv after 30 mins (reference value: 5.4 +/- 1.9%); type: toxicity, organism-based; set-up: scale not given: the % may be the effect or the level left; conditions: in vivo, 0.5 h
# [4] = AUC in Sprague-Dawley rat at 5 mg/kg, po by LC-MS/MS analysis; type: ADME, organism-based; conditions: in vivo
# How it was run: (§1)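 Male Sprague-Dawley rats (n = 2 or 3) dosed orally at 5 mg/kg in saline or water (5 mL/kg). Blood taken from the subclavian vein at 0.5, 1, 2, 4, 6 and 8 h; plasma separated by centrifugation, stored at -20 °C, and drug levels measured by LC-MS/MS. Values are mean ± SD (n = 3) or the average of two experiments.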
# Rattus norvegicus [5] = test: Cardiotoxicity in Sprague-Dawley rat assessed as increase in mean blood pressure at 3 mg/kg, iv after 30 mins (reference value: 1 +/- 0.5%); type: toxicity, organism-based; conditions: in vivo, 0.5 h
# [6] = target: Beta-3 adrenergic receptor (Homo sapiens, UniProt P13945); test: Intrinsic activity at recombinant human beta3 adrenergic receptor expressed in CHO cells assessed as accumulation of cyclic AMP after 30 mins relative to isoproterenol; type: cell-based
# Sequence of Beta-3 adrenergic receptor (P13945 whole entry, looked up): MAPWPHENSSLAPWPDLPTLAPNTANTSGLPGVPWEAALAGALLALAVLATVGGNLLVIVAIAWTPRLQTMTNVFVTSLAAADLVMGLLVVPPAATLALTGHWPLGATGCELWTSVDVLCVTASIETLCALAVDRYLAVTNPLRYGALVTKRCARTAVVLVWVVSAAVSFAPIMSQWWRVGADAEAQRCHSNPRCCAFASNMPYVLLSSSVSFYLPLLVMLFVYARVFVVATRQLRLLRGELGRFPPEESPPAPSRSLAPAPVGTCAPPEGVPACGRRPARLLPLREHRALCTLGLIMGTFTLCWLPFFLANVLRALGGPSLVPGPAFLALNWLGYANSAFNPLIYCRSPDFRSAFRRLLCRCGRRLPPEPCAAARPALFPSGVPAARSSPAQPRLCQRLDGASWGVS
# [7] = Half life in Sprague-Dawley rat at 5 mg/kg, po by LC-MS/MS analysis; type: ADME, organism-based; conditions: in vivo; how it was run: as §1
# [8] = target: T1, Alpha-1A adrenergic receptor (Homo sapiens, UniProt P35348); test: Intrinsic activity at recombinant human alpha1A adrenergic receptor expressed in HEK293 cells assessed as intercellular Ca mobilization by Fura-2AM dye-based fluorescence assay relative to norepinephrine; type: cell-based; conditions: read-out: Intrinsic activity
# T1 sequence (P35348 whole entry): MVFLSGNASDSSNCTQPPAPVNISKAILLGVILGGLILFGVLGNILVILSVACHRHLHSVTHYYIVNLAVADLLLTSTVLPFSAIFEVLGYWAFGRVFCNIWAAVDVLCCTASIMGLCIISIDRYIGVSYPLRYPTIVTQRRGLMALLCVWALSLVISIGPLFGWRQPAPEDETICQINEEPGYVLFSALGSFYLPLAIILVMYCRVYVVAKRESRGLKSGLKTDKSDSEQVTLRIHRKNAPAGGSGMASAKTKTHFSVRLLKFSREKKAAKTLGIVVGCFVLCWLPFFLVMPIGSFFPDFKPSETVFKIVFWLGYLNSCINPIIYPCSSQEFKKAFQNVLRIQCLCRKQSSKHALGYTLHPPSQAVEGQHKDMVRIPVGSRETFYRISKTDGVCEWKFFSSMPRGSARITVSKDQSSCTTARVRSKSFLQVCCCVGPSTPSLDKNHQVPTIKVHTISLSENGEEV
# CYP2C9 = CYP2C9 (Homo sapiens, UniProt P11712); test: Inhibition of CYP2C9 (unknown origin) at 10 uM relative to control; type: ADME
# Sequence of CYP2C9 (P11712 whole entry): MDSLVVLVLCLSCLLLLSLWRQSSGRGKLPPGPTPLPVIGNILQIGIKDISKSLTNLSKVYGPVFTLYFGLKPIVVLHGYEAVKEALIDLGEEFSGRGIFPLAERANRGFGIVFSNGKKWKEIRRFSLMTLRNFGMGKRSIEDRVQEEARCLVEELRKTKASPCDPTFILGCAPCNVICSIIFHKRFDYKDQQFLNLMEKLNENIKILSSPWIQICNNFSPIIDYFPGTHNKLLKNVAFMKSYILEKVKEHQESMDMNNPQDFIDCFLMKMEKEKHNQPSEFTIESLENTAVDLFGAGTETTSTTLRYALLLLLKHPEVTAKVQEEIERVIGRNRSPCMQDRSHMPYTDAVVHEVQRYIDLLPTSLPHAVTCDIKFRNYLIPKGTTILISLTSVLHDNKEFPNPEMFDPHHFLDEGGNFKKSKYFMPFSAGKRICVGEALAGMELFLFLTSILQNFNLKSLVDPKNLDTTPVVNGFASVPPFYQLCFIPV
# Homo sapiens = organism: Homo sapiens; test: Selectivity ratio of EC50 for recombinant human alpha1A adrenergic receptor to EC50 for recombinant human beta3 adrenergic receptor
# CYP2C19 = CYP2C19 (Homo sapiens, UniProt P33261); test: Inhibition of CYP2C19 (unknown origin) at 10 uM relative to control; type: ADME
# Sequence of CYP2C19 (P33261 whole entry): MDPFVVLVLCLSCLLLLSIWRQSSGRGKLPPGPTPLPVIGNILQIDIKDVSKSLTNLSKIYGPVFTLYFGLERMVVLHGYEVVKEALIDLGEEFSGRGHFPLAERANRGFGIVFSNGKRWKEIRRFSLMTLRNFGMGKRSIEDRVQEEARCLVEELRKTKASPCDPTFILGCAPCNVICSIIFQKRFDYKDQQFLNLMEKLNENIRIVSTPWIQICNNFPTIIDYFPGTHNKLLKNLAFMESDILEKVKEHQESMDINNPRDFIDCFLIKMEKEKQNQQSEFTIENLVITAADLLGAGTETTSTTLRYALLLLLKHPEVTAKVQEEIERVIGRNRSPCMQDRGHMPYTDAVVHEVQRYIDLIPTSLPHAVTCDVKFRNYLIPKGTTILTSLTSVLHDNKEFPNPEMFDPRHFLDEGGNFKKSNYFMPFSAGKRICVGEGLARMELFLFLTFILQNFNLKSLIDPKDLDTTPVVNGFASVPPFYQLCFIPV
# [9] = Intrinsic clearance in human liver microsomes at 1 uM in presence of NADPH by LC-MS/MS analysis; type: ADME, microsome
# How it was run: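 Pooled mixed-gender human liver microsomes (0.5 mg/mL) in 100 mM potassium phosphate pH 7.4 with NADPH-regenerating mix plus UDP-GA, test compound 1 µM, 15 min at 37 °C. Acetonitrile stop, LC-MS/MS. k from the remaining fraction. CLint,u is scaled with 48.8 mg protein/g liver and 25.7 g liver/kg, and corrected by fu from equilibrium dialysis (1 µM, 0.5 mg/mL, 6 h, 37 °C).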
# [10] = Cmax in Sprague-Dawley rat at 5 mg/kg, po by LC-MS/MS analysis; type: ADME, organism-based; set-up: dose 5 mg/kg, route oral; conditions: in vivo; how it was run: as §1
# [11] = target: Adrenoceptor beta 3 (Callithrix jacchus) (UniProt F6XZF4); test: Agonist activity at beta3 adrenergic receptor in marmoset urinary bladder smooth muscle strips assessed as induction of KCl-precontracted muscle relaxation treated every 20 mins
# Sequence of Adrenoceptor beta 3 (Callithrix jacchus) (F6XZF4 as listed by the source): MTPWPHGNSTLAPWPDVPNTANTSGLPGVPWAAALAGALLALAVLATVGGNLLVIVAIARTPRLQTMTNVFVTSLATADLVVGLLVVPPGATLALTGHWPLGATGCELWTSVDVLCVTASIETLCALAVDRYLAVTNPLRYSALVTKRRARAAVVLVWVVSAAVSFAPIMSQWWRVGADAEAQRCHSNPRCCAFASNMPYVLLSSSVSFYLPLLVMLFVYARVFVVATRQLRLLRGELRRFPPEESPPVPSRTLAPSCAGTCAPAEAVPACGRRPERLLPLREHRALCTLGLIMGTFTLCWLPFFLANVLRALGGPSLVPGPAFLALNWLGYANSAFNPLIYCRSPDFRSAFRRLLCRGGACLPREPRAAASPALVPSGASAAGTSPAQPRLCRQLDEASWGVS
# CYP2C8 = target: T2, CYP2C8 (Homo sapiens, UniProt P10632); test: Inhibition of CYP2C8 (unknown origin) at 10 uM relative to control; type: ADME
# T2 sequence (P10632 whole entry): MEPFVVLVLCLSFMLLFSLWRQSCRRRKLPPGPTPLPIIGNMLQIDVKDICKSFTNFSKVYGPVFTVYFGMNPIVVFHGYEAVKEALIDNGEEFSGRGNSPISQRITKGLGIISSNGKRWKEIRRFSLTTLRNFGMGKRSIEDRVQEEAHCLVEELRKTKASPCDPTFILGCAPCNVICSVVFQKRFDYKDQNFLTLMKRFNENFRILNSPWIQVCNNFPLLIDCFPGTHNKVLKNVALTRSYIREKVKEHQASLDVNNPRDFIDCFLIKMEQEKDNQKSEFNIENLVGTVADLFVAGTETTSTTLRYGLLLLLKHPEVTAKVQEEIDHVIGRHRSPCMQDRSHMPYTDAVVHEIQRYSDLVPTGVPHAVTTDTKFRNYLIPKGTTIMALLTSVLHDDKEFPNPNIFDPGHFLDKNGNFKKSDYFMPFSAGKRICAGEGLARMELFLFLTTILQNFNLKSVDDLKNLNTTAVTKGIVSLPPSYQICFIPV
# [12] = target: T1, Alpha-1A adrenergic receptor; test: Agonist activity at recombinant human alpha1A adrenergic receptor expressed in HEK293 cells assessed as intercellular Ca mobilization by Fura-2AM dye-based fluorescence assay; type: cell-based
# CYP2B6 = target: T3, CYP2B6 (Homo sapiens, UniProt P20813); test: Inhibition of CYP2B6 (unknown origin) at 10 uM relative to control; type: ADME
# T3 sequence (P20813 whole entry): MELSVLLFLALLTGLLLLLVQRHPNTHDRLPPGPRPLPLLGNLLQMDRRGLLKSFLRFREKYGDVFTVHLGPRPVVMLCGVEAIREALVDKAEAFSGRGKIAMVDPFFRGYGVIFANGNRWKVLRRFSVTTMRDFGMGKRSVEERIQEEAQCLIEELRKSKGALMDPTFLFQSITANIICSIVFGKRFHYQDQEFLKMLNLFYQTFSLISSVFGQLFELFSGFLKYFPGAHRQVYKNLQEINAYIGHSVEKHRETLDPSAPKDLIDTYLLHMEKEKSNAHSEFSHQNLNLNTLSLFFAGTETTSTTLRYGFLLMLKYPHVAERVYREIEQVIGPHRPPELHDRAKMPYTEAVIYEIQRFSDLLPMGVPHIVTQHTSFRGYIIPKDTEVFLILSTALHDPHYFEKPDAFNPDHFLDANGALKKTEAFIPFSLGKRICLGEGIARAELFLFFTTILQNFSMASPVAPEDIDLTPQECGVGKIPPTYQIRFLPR
# Sequence of Beta-2 adrenergic receptor (P07550 whole entry): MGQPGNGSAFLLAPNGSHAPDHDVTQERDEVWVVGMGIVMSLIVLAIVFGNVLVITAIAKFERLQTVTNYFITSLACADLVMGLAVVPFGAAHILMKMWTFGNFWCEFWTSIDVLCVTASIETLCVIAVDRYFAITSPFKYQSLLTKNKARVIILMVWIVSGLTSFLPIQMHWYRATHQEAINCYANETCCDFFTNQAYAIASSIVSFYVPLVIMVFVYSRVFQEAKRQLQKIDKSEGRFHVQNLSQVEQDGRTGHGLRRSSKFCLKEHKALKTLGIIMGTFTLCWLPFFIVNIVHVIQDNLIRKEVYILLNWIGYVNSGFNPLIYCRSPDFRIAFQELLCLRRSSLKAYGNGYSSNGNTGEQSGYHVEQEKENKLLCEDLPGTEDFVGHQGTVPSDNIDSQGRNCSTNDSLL
smiles,measurement,setting,value
Cc1n[nH]c2cc(OCCNC[C@H](O)c3cccc(NS(=O)(=O)C4CCC4)c3)ccc12,EC50,[1],> 10 µM
same,EC50,[2],> 10 µM
same,inhibition at 10 µM,CYP3A4,< 34%
same,Activity,Rattus norvegicus [3],12.9%
same,AUC,[4],312 ng·h/mL
same,Activity,Rattus norvegicus [5],2%
same,Intrinsic activity,[6],105%
same,half-life,[7],3.01 h
same,Emax,[8],0%
same,inhibition at 10 µM,CYP2C9,< 34%
same,Ratio EC50,Homo sapiens,> 556
same,inhibition at 10 µM,CYP2C19,< 34%
same,CLint scaled at 1 µM,[9],57 mL/min/kg
same,Cmax,[10],119 ng/mL
same,Activity,[11],Dose-dependent effect
same,inhibition at 10 µM,CYP2C8,< 34%
same,EC50,[12],> 10 µM
same,inhibition at 10 µM,CYP2B6,< 34%
